Measurements of several laboratories.
Compare with care: the assays were run in different laboratories.
Technique: competition with immobilised ligand
RPS6KA3 N-terminal kinase domain: Ribosomal protein S6 kinase alpha-3, N-terminal kinase domain (RPS6KA3, Homo sapiens, UniProt P51812)
RPS6KA3 C-terminal kinase domain: Ribosomal protein S6 kinase alpha-3, C-terminal kinase domain (RPS6KA3, Homo sapiens, UniProt P51812)

O=C(NCCCN1CCOCC1)c1ccc(Nc2ncc(Cl)c(-c3ccc(Cl)s3)n2)cc1 — remaining binding (RPS6KA3 N-terminal kinase domain; binding; 1 µM): 61%
CN(c1ccnc(CNc2nc(Nc3ccc4c(c3)CC(=O)N4)ncc2C(F)(F)F)n1)S(C)(=O)=O — remaining binding (RPS6KA3 N-terminal kinase domain; cell-free assay; 1 µM): 25%
COc1ccnn2ncc(-c3ccnc(N(C)C)n3)c12 — remaining binding (RPS6KA3 N-terminal kinase domain; binding; 1 µM): 85%
NS(=O)(=O)c1cc(NC(=O)C2(c3ccccc3Cl)CC2)ccc1Oc1cccc(Cl)c1 — remaining binding (RPS6KA3 N-terminal kinase domain; cell-free assay; 1 µM): 92%
Nc1ncc2c(n1)-c1c([nH]c3ccc(C#CC4CC4)cc13)CCCC2 — remaining binding (RPS6KA3 C-terminal kinase domain; binding; 1 µM): 100%
O=C(NCC1CCOCC1)c1n[nH]cc1NC(=O)c1c(F)cccc1F — remaining binding (RPS6KA3 C-terminal kinase domain; binding; 1 µM): 98%
O=C(NCCCN1CCOCC1)c1ccc(Nc2nccc(-c3cc4ccccc4s3)n2)cc1 — remaining binding (RPS6KA3 N-terminal kinase domain; binding; 1 µM): 76%
Cc1noc([C@H]2C[C@@H](c3ccc(C(F)(F)F)cc3)CN(C(=O)N3CCS(=O)(=O)C3)C2)n1 — remaining binding (RPS6KA3 N-terminal kinase domain; cell-free assay; 1 µM): 100%
COc1cnc(Nc2cccc(S(N)(=O)=O)c2)nc1N1CCN(c2ccccc2)C(=O)C1 — remaining binding (RPS6KA3 N-terminal kinase domain; binding; 1 µM): 64%
O=C1NC(c2ccccn2)Sc2ccccc21 (stereo not shown) — remaining binding (RPS6KA3 N-terminal kinase domain; cell-free assay; 1 µM): 72%
CN(C)c1ncc(F)c(-c2cnn3ncccc23)n1 — remaining binding (RPS6KA3 C-terminal kinase domain; binding; 1 µM): 68%
Cc1c(NC(=O)c2cc(C(N)=O)nc3cc(F)ccc23)c(C(F)(F)F)nn1Cc1ccc(C(C)(C)C)cc1 — remaining binding (RPS6KA3 N-terminal kinase domain; cell-free assay; 1 µM): 100%
C=CC(=O)N1CCC(C(=O)NCC(=O)N2CCN(c3nc(-c4cnc(N)nc4C(F)F)nc(N4CCOCC4)n3)CC2)CC1 — remaining binding (RPS6KA3 C-terminal kinase domain; binding; 1 µM): 63%
C[C@@H](c1ccc(-n2cnc3c(N)ncnc32)cc1)N1CCc2nn(C)c(Cc3ccccc3)c2C1=O — remaining binding (RPS6KA3 N-terminal kinase domain; binding; 0.1 µM): 56%
c1cnn2ncc(-c3ccnc(N4CCC45COC5)n3)c2c1 — remaining binding (RPS6KA3 N-terminal kinase domain; binding; 1 µM): 61%
O=C(c1ccc(Nc2ncc(Cl)c(-c3cc4ccccc4s3)n2)cc1)N1CCC(N2CCCC2)CC1 — remaining binding (RPS6KA3 N-terminal kinase domain; binding; 1 µM): 42%
FC(F)(F)Oc1cccc(-c2cnc3ccc(-c4ccncc4)nn23)c1 — remaining binding (RPS6KA3 N-terminal kinase domain; binding; 5 µM): 57%
Cc1cnc(Nc2ccc(C(=O)N3CCC(N4CCCC4)CC3)cc2)nc1-c1cc2ccccc2s1 — remaining binding (RPS6KA3 C-terminal kinase domain; binding; 1 µM): 80%
C[C@H](c1ccnc(Nc2nc3ccc(-c4cc(N(C)C)ncn4)cc3[nH]2)c1)N1CCN(C(=O)CC(F)(F)F)CC1 — remaining binding (RPS6KA3 C-terminal kinase domain; cell-free assay; 0.1 µM): 100%
O=C(c1ccc(Nc2nccc(-c3cc4ccccc4s3)n2)cc1)N1CCC(N2CCCC2)CC1 — remaining binding (RPS6KA3 N-terminal kinase domain; binding; 1 µM): 78%
CCc1ccccc1C(=O)Nc1n[nH]c2c(C)c(F)c(C3C(C#N)=C(C)N(C)C(C)=C3C#N)cc12 — remaining binding (RPS6KA3 N-terminal kinase domain; cell-free assay; 1 µM): 0.3%
N[C@H]1CCN(c2nccc(-c3cnn4ncccc34)n2)C1 — remaining binding (RPS6KA3 N-terminal kinase domain; binding; 1 µM): 89%
COc1ncc2cc3ccccc3nc2c1C#N — remaining binding (RPS6KA3 C-terminal kinase domain; cell-free assay; 5 µM): 96%
Cc1cnn2ncc(-c3ccnc(N(C)C)n3)c2c1 — remaining binding (RPS6KA3 N-terminal kinase domain; binding; 1 µM): 95%
O=C(c1ccc(Nc2ncc(Cl)c(-c3ccc(Cl)s3)n2)cc1)N1CCC(N2CCCC2)CC1 — remaining binding (RPS6KA3 C-terminal kinase domain; binding; 1 µM): 100%
C[C@H]1CCN(c2nccc(-c3cnn4ncccc34)n2)C1 — remaining binding (RPS6KA3 C-terminal kinase domain; binding; 1 µM): 93%
CNC(=O)[C@@H]1CC[C@@H](n2c(-c3ccc4cnccc4c3)nc3ccc(C(=O)NCc4cccc(C(N)=O)c4)cc32)C1 — remaining binding (RPS6KA3 N-terminal kinase domain; binding; 1 µM): 87%
CN(C)c1nccc(-c2cnn3ncccc23)n1 — remaining binding (RPS6KA3 C-terminal kinase domain; binding; 1 µM): 99%
CCN1CCN(Cc2ccc(C(=O)Nc3ccc(C)c(Oc4ccc5c(c4)CC(=O)N5)c3)cc2C(F)(F)F)CC1 — remaining binding (RPS6KA3 N-terminal kinase domain; binding; 1 µM): 100%
O=S(=O)(NC1CCC(c2cc(F)ccc2F)(S(=O)(=O)c2ccc(Cl)cc2)CC1)C(F)(F)F (stereo not shown) — remaining binding (RPS6KA3 C-terminal kinase domain; cell-free assay; 1 µM): 83%
CC(C)(C)c1ccc(-c2nc(CBr)nn2-c2cccc(O)c2)cc1 — remaining binding (RPS6KA3 N-terminal kinase domain; cell-free assay; 10 µM): 74%
c1cncc(-c2cccc(Nc3nccc(NC4CCCCC4)n3)c2)c1 — remaining binding (RPS6KA3 C-terminal kinase domain; binding; 10 µM): 79%
O=C(Nc1c[nH]nc1C(=O)NC1CCNCC1)c1cc(F)cc(F)c1 — remaining binding (RPS6KA3 N-terminal kinase domain; binding; 1 µM): 74%
COc1cnc(Nc2cccc(S(N)(=O)=O)c2)nc1N1CCN(c2ccccc2)CC1 — remaining binding (RPS6KA3 C-terminal kinase domain; binding; 1 µM): 81%
